Experimental data published in PubChem BioAssay AID1517 (The Scripps Research Institute Molecular Screening Center, 2009).
The list shows a part of the results. Calls of active or inactive are those of the source.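 The calls were made as follows: active = percent inhibition of p97 ATPase above a set limit, the primary screen's mean plus 3 SD (cut at about 15% in these data); inactive = the rest.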

target: Transitional endoplasmic reticulum ATPase (Homo sapiens) (UniProt P55072); experiment: blockers of p97 ATP hydrolysis – biochemical, confirmation (AID 1517); details: recombinant p97 ATPase, Kinase-Glo ATP luminescence; at 8 µM; hits give high values;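 also: 0% = DMSO wells and 100% = wells lacking p97 protein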
In short: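 Material: recombinant p97; timing: 30 min preincubation at 25 °C plus 3 h with ATP; signal: Kinase-Glo luminescence; read-out basis: percent inhibition of ATPase activity, normalized to DMSO and no-enzyme wells; benchmarks: DMSO wells without compound and wells lacking p97 enzyme; repeats: triplicate wells per compound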

Transitional endoplasmic reticulum ATPase (Homo sapiens), sequence (P55072 whole entry, looked up): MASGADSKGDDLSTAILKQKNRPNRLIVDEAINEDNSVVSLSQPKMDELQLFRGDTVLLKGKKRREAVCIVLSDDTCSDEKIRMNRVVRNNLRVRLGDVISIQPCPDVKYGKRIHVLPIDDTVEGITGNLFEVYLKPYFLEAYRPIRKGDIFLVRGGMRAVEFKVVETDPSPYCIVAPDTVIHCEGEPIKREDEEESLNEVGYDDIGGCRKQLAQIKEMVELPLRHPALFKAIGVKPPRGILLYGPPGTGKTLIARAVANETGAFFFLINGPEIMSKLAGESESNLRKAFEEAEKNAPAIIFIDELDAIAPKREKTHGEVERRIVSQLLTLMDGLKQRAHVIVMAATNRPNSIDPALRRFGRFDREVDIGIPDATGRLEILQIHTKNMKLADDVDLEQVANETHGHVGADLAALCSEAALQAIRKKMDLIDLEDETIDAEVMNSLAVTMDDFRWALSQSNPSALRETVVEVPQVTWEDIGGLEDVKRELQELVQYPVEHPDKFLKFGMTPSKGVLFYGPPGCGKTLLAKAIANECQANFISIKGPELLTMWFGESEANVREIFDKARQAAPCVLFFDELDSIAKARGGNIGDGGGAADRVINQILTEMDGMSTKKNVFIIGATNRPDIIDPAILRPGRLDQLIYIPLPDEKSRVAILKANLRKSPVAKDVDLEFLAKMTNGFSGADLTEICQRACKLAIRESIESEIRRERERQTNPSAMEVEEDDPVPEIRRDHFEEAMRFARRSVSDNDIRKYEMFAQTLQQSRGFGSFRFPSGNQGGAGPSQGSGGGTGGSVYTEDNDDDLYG

Row | Structure (SMILES) | inhibition
1 | Oc1c(Cl)cc(Cl)c(Cl)c1Cc1c(O)c(Cl)cc(Cl)c1Cl | 73.9% (active)
2 | N#CC1=C(N)Oc2[nH]c(=S)[nH]c(=O)c2C12C(=O)Nc1ccccc12 (stereo not drawn) | 25.8% (active)
3 | Cc1[nH][nH]c(=O)c1C(c1ccc(-c2ccc(Cl)cc2)o1)c1c(C)[nH][nH]c1=O | 9.11% (inactive)
4 | Clc1ccc(C2=CSC3=Nc4cccc5cccc(c45)N23)cc1 | 2.9% (inactive)
5 | COc1ccc(Cl)cc1C(=O)NNC(=O)c1nc2nc(C)cc(C)n2n1 | 20.8% (active)
6 | O=C(/C=C/c1ccc(Cl)c([N+](=O)[O-])c1)c1ccc(O)cc1 | 10.9% (inactive)
7 | CCOC(=O)N1CCC(c2cc(=O)n(-c3ccccc3)[nH]2)CC1 | 7.34% (inactive)
8 | COc1ccccc1C1C(C#N)=C(N)Oc2c1c(-c1ccccc1)nn2-c1ccccc1 (stereo not drawn) | 1.04% (inactive)
9 | O=C(OCC1O[C@@H](OC(=O)c2cc(O)c(O)c(O)c2)[C@@H](OC(=O)c2cc(O)c(O)c(O)c2)[C@@H](OC(=O)c2cc(O)c(O)c(O)c2)[C@@H]1OC(=O)c1cc(O)c(O)c(O)c1)c1cc(O)c(O)c(O)c1 (stereo partly drawn) | 59.8% (active)
10 | CC1CCCN(C(C(=O)Nc2ccc(C(C)C)cc2)c2ccc3c(c2)OCO3)C1 (stereo not drawn) | -0.84% (inactive)
11 | N=C1C(c2nc3ccccc3s2)=C(O)CN1NC(=O)c1ccc([N+](=O)[O-])cc1 | 37.1% (active)
12 | Oc1c(C=Nc2cccc3nsnc23)ccc2ccccc12 | 4.01% (inactive)
13 | NC(N)=N/N=C/c1ccc(OCc2ccc(Cl)cc2Cl)cc1 | 37.7% (active)
14 | CCC(C)NC(=O)CSC1=Nc2ccccc2C2=NC(CCC(=O)NCc3ccco3)C(=O)N12 (stereo not drawn) | 4.93% (inactive)
15 | Cc1no[n+]([O-])c1COc1ccccc1/C=C1\NC(=S)NC1=O | 39.9% (active)
16 | CCN(CC)CCNC(=O)CCCCCn1c(=O)[nH]c2cc(C(=O)OC)ccc2c1=O | 2.31% (inactive)
17 | N#Cc1c(N2CCCCC2)nc(N)c2c(N)nc(SCC(=O)O)cc12 | 46% (active)

Row | Structure (SMILES) | inhibition
18 | COc1ccc2c(c1)C(=C(C#N)C#N)C(=O)N2CCc1ccccc1 | 19.5% (active)
19 | O=C(NNC(=S)Nc1ccccc1)c1cccc(S(=O)(=O)N2CCOCC2)c1 | 3.56% (inactive)
20 | C=CCn1c(=S)[nH]c2scc(-c3ccco3)c2c1=O | 13.5% (inactive)
21 | CC(C(=O)O)n1cnc2sc3c(c2c1=O)CCCC3 (stereo not drawn) | 6.68% (inactive)
22 | C=CCn1c(N)c(C(=O)OCC(C)C)c2nc3ccccc3nc21 | 18.1% (active)
23 | CCN(c1ccccc1)S(=O)(=O)c1ccc(N)cc1 | 1.51% (inactive)
24 | CCOc1c(Br)cc(/C=C2\C(=O)N(CCC#N)N=C2C)cc1OC | 6.06% (inactive)
25 | CCN1C(=O)/C(=C2/Sc3ccccc3N2CCCS(=O)(=O)O)SC1=S | 4.27% (inactive)
26 | Cc1ccc2c(c1)NCC(C(=O)NC1CCC(C)CC1)O2 (stereo not drawn) | 4.67% (inactive)
27 | O=C(c1[nH]ncc1-c1ccc(Cl)cc1)C1CO1 (stereo not drawn) | 12.5% (inactive)
28 | CC(=O)N1CCc2cc(Br)cc(S(=O)(=O)CCC(=O)Nc3c(C)n(C)n(-c4ccccc4)c3=O)c21 | 2.71% (inactive)
29 | Cc1cc(C)c2cc(CN(Cc3nnnn3Cc3ccc(F)cc3)C3CCCC3)c(=O)[nH]c2c1 | 4.43% (inactive)
30 | [O-][n+]1onc2c1CCc1[nH]c(-c3ccccc3)nc1-2 | 39.8% (active)
31 | COc1ccc(-c2cc(-c3ccc(N)cc3)nc(N)c2C#N)cc1OC | 19.8% (active)
32 | Nc1ccc2nc3c(=O)[nH]c(=S)[nH]c3nc2c1 | 25.4% (active)
33 | COc1ccc(-c2[nH]ncc2/C=N/NC(=O)c2cc(Br)ccc2O)c(OC)c1 | 25.7% (active)
